Assays:
[1] = target: Heat shock protein HSP 90-alpha (Homo sapiens, UniProt P07900); experiment: Displacement of GM-FITC from full-length recombinant human Hsp90-alpha after 4 hrs by fluorescence polarization assay
NCI-H460 = experiment: Cytotoxicity against human NCI-H460 cells assessed as growth inhibition after 72 hrs by SRB assay; assay type: functional, cell-based; settings: NCI-H460, 72 h
Method in brief: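 NCI-H460 cells grown in RPMI-1640 with 10% heat-inactivated FBS, seeded at about 10% confluence and allowed 24 h recovery. Exposed to graded drug concentrations or solvent for 72 h. Surviving fraction measured by sulforhodamine B. IC50 is the concentration giving a 50% drop in cell number vs vehicle, from dose-response curve fitting; mean of n=4 with SD.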

[2] = target: Heat shock protein HSP 90-beta (Homo sapiens) (UniProt P08238); experiment: Inhibition of HSP90 in human A431 cells overexpressing EGFR assessed as downregulation of EGFR protein expression after 24 hrs by Western blot analysis; assay type: cell-based; settings: A-431
Method in brief: (§1)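 A431 cells treated 24 h after seeding for 24 h over a concentration range; 17-DMAG 0.2 µM as reference. Cells lysed in RIPA buffer with protease and phosphatase inhibitors, protein measured by Bradford. Equal protein run on SDS-PAGE and blotted to nitrocellulose, then probed for EGFR, Cdk4, Akt, Hsp70 and actin. ECL detection; densitometry normalized to β-actin. Run at least twice.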

[3] = target: Heat shock protein HSP 90-beta (Homo sapiens) (UniProt P08238); experiment: Inhibition of HSP90 in human A431 cells overexpressing EGFR assessed as downregulation of CDK4 protein expression after 24 hrs by Western blot analysis; assay type: cell-based; settings: A-431; method in brief: as §1
[4] = target: Heat shock protein HSP 90-beta (Homo sapiens) (UniProt P08238); experiment: Inhibition of HSP90 in human A431 cells overexpressing EGFR assessed as downregulation of AKT protein expression after 24 hrs by Western blot analysis; assay type: cell-based; settings: A-431; method in brief: as §1
[5] = target: Heat shock protein HSP 90-beta (Homo sapiens) (UniProt P08238); experiment: Inhibition of HSP90 in human A431 cells overexpressing EGFR assessed as induction of HSP70 protein expression after 24 hrs by Western blot analysis; assay type: cell-based; settings: A-431; method in brief: as §1

Sequence of Heat shock protein HSP 90-beta (Homo sapiens) (P08238 whole entry): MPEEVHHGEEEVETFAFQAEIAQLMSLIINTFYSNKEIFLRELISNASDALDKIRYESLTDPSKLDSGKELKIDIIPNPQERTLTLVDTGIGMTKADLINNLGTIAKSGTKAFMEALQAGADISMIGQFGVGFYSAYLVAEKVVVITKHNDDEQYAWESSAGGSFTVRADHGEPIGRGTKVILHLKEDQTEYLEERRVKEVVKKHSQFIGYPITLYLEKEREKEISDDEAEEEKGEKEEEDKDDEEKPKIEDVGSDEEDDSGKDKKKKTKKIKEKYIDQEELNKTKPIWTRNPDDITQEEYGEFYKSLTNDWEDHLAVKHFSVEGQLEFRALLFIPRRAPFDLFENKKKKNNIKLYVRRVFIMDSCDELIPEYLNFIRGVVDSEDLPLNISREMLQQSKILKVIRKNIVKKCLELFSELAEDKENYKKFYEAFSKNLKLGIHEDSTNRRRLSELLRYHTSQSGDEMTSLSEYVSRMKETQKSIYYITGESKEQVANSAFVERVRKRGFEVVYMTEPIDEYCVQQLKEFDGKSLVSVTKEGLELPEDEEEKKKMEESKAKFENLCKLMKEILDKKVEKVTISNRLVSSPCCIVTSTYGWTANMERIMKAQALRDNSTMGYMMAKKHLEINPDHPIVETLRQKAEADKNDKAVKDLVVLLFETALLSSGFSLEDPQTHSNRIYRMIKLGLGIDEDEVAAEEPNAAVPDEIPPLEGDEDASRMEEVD

Row | Structure (SMILES) | IC50 [1] [nM] | IC50 (NCI-H460) [nM] | inhibition [2] | inhibition [3] | inhibition [4] | inhibition [5]
1 | CCNC(=O)c1nnn(-c2cc(C(C)C)c(O)cc2O)c1-c1ccc(CN2CCCCC2CCO)cc1 (stereo unspecified) | 10 | 110 | – | – | – | –
2 | CC(C)c1cc(-n2nnc(C(=O)N[C@H](C(=O)O)C(C)C)c2-c2ccc(CN3CCOCC3)cc2)c(O)cc1O | 181 | > 1000 | – | – | – | –
3 | CCNC(=O)c1nnn(-c2cc(C(C)C)c(O)cc2O)c1-c1ccc(CNCCCN(CC)CC)cc1 | 12 | 412 | – | – | – | –
4 | CCNC(=O)c1nnn(-c2cc(C(C)C)c(O)cc2O)c1-c1ccc(CN(CC)CC)cc1 | 25 | 11 | Dose-dependent effect | Dose-dependent effect | Dose-dependent effect | Dose-dependent effect
5 | CC(C)c1cc(-n2nnc(C(=O)NC3CCCCC3)c2-c2ccc(CN3CCOCC3)cc2)c(O)cc1O | 95 | 46 | – | – | – | –
6 | CCNC(=O)c1nnn(-c2cc(C(C)C)c(O)cc2O)c1-c1ccc(CNCC2CCCCC2)cc1 | < 5 | 2.1 | Dose-dependent effect | Dose-dependent effect | Dose-dependent effect | Dose-dependent effect
7 | CCNC(=O)c1nnn(-c2cc(C(C)C)c(O)cc2O)c1-c1ccc(CN2CCC(N(C)C)CC2)cc1 | < 5 | 120 | – | – | – | –
8 | CC(C)c1cc(-n2nncc2-c2ccc(CN3CCN(Cc4ccccc4)CC3)cc2)c(O)cc1O | 27 | 180 | – | – | – | –
9 | CCCCCCCNC(=O)c1nnn(-c2cc(C(C)C)c(O)cc2O)c1-c1ccc(CN2CCOCC2)cc1 | 33 | 45 | – | – | – | –
10 | CCNC(=O)c1nnn(-c2cc(C(C)C)c(O)cc2O)c1-c1ccc(CN2CC[C@H](N(C)C)C2)cc1 | 13 | 85 | – | – | – | –
11 | CC(C)c1cc(-n2nnc(C(=O)NC3CCCC3)c2-c2ccc(CN3CCOCC3)cc2)c(O)cc1O | 27 | 14 | Dose-dependent effect | Dose-dependent effect | Dose-dependent effect | Dose-dependent effect
12 | CCNC(=O)c1nnn(-c2cc(C(C)C)c(OC(C)=O)cc2OC(C)=O)c1-c1ccc(CN2CCOCC2)cc1 | > 1000 | 6.5 | Dose-dependent effect | Dose-dependent effect | Dose-dependent effect | Dose-dependent effect
13 | CC(C)c1cc(-n2cc(-c3ccc(CN4CCN(c5ccccc5)CC4)cc3)nn2)c(O)cc1O | 320 | > 1000 | – | – | – | –
14 | CCNC(=O)c1nnn(-c2cc(C(C)C)c(O)cc2O)c1-c1ccc(Cn2ccnc2)cc1 | 23 | 28 | – | – | – | –
15 | CC(C)c1cc(-n2nncc2-c2ccc(CN3CCCC(O)C3)cc2)c(O)cc1O (stereo unspecified) | 37 | 45 | – | – | – | –
16 | CCNC(=O)c1nnn(-c2cc(C(C)C)c(O)cc2O)c1-c1ccc(CNCCN(CC)CC)cc1 | 15 | 200 | – | – | – | –

Row | Structure (SMILES) | IC50 [1] [nM] | IC50 (NCI-H460) [nM] | inhibition [2] | inhibition [3] | inhibition [4] | inhibition [5]
17 | CCNC(=O)c1nnn(-c2cc(C(C)C)c(O)cc2O)c1-c1ccc(CN2CCCCC2)cc1 | 21 | 6 | Dose-dependent effect | Dose-dependent effect | Dose-dependent effect | Dose-dependent effect
18 | CCNC(=O)c1nnn(-c2cc(C(C)C)c(O)cc2O)c1-c1ccc(CNC2CCCCC2)cc1 | 6.8 | 15 | – | – | – | –
19 | CC(C)c1cc(-n2cc(-c3ccc(CN4CCN(Cc5ccccc5)CC4)cc3)nn2)c(O)cc1O | 295 | > 1000 | – | – | – | –
20 | CCNC(=O)c1nnn(-c2cc(C(C)C)c(O)cc2O)c1-c1ccc(CN2CCCC2)cc1 | < 5 | 3 | – | – | – | –
21 | CCNC(=O)c1nnn(-c2cc(C(C)C)c(O)cc2O)c1-c1ccc(CN2CCN(C)CC2)cc1 | < 5 | 47 | – | – | – | –
22 | CC(C)c1cc(-n2nncc2-c2ccc(CN3CCOCC3)cc2)c(O)cc1O | 35 | 150 | – | – | – | –
23 | CCNC(=O)c1nnn(-c2cc(C(C)C)c(O)cc2O)c1-c1ccc(CNC2CCN(C)CC2)cc1 | 32 | > 1000 | – | – | – | –
24 | CCNC(=O)c1nnn(-c2cc(C(C)C)c(O)cc2O)c1-c1ccc(CN(CC)CCO)cc1 | < 5 | 56 | – | – | – | –
25 | CCNC(=O)c1nnn(-c2cc(C(C)C)c(O)cc2O)c1-c1ccc(CN2CCNCC2)cc1 | < 5 | 250 | – | – | – | –
26 | CCNC(=O)c1nnn(-c2cc(C(C)C)c(O)cc2O)c1-c1ccc(CN2CCC[C@@H](O)C2)cc1 | 30 | 52 | – | – | – | –
27 | CC(C)c1cc(-n2nnc(C(=O)NCCCl)c2-c2ccc(CN3CCOCC3)cc2)c(O)cc1O | 17 | 4.3 | – | – | – | –
28 | CC(C)c1cc(-n2nncc2-c2ccc(CN3CCN(c4ccccc4)CC3)cc2)c(O)cc1O | 36 | 520 | – | – | – | –
29 | CCNC(=O)c1nnn(-c2cc(C(C)C)c(O)cc2O)c1-c1ccc(CNCCN2CCOCC2)cc1 | 14.8 | 140 | Dose-dependent effect | Dose-dependent effect | Dose-dependent effect | Dose-dependent effect
30 | CCNC(=O)c1nnn(-c2cc(C(C)C)c(O)cc2O)c1-c1ccc(CN2CCC[C@H](O)C2)cc1 | 23 | 70 | – | – | – | –
31 | CC(C)c1cc(-n2nnc(C(=O)N3CCOCC3)c2-c2ccc(CN3CCOCC3)cc2)c(O)cc1O | 270 | > 1000 | – | – | – | –

— ChEMBL document CHEMBL3232837, “Synthesis and evaluation of new Hsp90 inhibitors based on a 1,4,5-trisubstituted 1,2,3-triazole scaffold” (J Med Chem, 2014)
